# RORa activator – activators of orphan receptor RORA, primary screen, cell-based, luminescence. CHO-K1 Gal4-RORA LBD luciferase reporter; percent increase over mock-subtracted basal signal. activation, % at 10 µM. 65,000 tested, 1.5% active. AID 560, 2006;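 active means activation above the mean of all tested compounds plus 3 SD, cut at about 49% in these data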;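 further: 0% = DMSO-treated RORA cells and 100% = added signal equal to DMSO minus mock-transfected cells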
# TNAP act mid DEA – human TNAP enzyme activators, primary screen, biochemical, luminescent, intermediate phosphate acceptor level; Alkaline phosphatase, tissue-nonspecific isozyme (Homo sapiens), P05186; AID 813, 2007; activation factor at 20 µM; 64,000 tested, under 10 active; purified TNAP, CDP-star luminescence, 100 mM DEA, 30 min; stronger effect = higher value; scale: 0 levamisole-inhibited, 1 vehicle-only enzyme;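 active means activation factor of at least 2 at 20 µM, relative to controls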
# Target sequence (P05186 whole entry, looked up): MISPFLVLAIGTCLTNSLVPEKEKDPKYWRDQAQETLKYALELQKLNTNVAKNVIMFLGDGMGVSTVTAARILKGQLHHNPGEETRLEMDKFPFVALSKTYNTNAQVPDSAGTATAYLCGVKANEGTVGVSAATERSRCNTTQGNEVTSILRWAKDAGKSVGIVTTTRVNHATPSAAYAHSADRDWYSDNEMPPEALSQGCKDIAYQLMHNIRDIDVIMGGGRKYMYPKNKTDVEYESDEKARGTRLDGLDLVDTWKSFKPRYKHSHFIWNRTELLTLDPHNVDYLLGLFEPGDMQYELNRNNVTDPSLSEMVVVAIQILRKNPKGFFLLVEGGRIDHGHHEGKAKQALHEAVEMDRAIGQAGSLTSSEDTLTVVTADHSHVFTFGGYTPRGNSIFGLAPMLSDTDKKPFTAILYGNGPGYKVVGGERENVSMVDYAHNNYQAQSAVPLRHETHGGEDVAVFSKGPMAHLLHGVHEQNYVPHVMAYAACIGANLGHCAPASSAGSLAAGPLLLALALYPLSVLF
# Mac1 fbg enh – enhancers of CD11b/CD18 adhesion to fibrinogen, primary screen, K562 cells, luminescence. activation, % at 10 µM. ATPlite luminescence. 93,000 tested, 0.07% active;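 active means 10 µM primary screen giving 50% or more activity, confirmed by 40% or more on retest at that dose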
# Mac1 fbg inh – inhibitors of CD11b/CD18 adhesion to fibrinogen, primary screen, K562 cells, luminescence; 93,000 tested, 0.54% active; inhibition, % at 10 µM; Integrin beta-2 (Homo sapiens) + Integrin alpha-M (Homo sapiens), P05107+P11215; ATPlite luminescence; Mn2+ added to activate the integrin;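 active means primary inhibition of 50% or more at 10 µM, then 40% or more on retest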
# SF-1 act – activators of human SF-1, primary screen, cell-based, CHO-K1, Gal4-SF-1 LBD, luciferase luminescence; Steroidogenic factor 1 (Homo sapiens), Q13285; AID 522, 2006; activation, % at 10 µM; 65,000 tested, 1.9% active; CHO-K1 Gal4-SF-1 LBD luciferase reporter; % increase over DMSO SF-1-specific signal;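 active means activation above the mean activation of all tested compounds plus 3 SD, cut at about 50% in these data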
#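 Test system: CHO-K1 cells co-transfected with Gal4 DBD–human SF-1 LBD, 5xGal4 luciferase reporter. Quantity: 4,000 cells per well. Compound: 10 µM only. Incubation: compound added 1 h post-seeding, 20 h exposure at 37 °C, 5% CO2. Detection: SteadyLite luciferase luminescence. Replication: one test per compound.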
# MT1-MMP txn act – MT1-MMP promoter reporter activation – cell-based, luciferase luminescence, primary screen; HT1080 MT1-MMP promoter luciferase reporter, overnight; stronger effect = higher value; activation factor at 10 µM; 86,000 tested, 0.16% active;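 active means activation factor of at least 2 for MT1-MMP transcription at 10 µM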
# An asterisk follows results filed as active; . = no result given. A selection: hits, their analogues and other compounds. The true share with any hit is near 2.1%.
SMILES,RORa activator,TNAP act mid DEA,Mac1 fbg enh,Mac1 fbg inh,SF-1 act,MT1-MMP txn act
CCn1nc(-c2cccs2)nc2c(=O)n(C)c(=O)nc1-2,-91,0.9,-1,63*,-96,.
COC(=O)[C@@H]1C[C@@]2(O)[C@H](O)[C@H](O)[C@H](O)C[C@H]2N1Cc1cccnc1,.,.,.,.,.,1.2
O=C(C1CCN(c2nc3ccc(Br)cc3s2)CC1)N1CCC2(CC1)OCCO2,8,0.9,.,.,6,1.5
C=C(CC1(CNP(=O)(c2ccccc2)c2ccccc2)CC1)c1ccccc1,.,.,.,.,.,2*
CCC(=NCCc1c[nH]c2ccccc12)c1c(O)n(C)c(=O)n(C)c1=O,.,.,-5,79*,.,1
CCC(=NCCOc1ccc(Cl)cc1)c1c(O)n(C)c(=O)n(C)c1=O,-30,1,-11,94,-13,1.1
CCN1/C(=C\C=C\C2=[N+](CC)c3ccccc3C2(C)C)C(C)(C)c2ccccc21,.,.,-6,97*,.,0.6
Cc1ccc2nc(N3CCC(C(=O)N4CCC5(CC4)OCCO5)CC3)sc2c1,30,0.9,-4,3,74*,1.3
O=P(N[C@@H](c1ccccc1)[C@@H]1C[C@H]1CO)(c1ccccc1)c1ccccc1,.,.,.,.,.,1.4
CNC(=O)[C@@H]1C[C@H]1[C@@H](NP(=O)(c1ccccc1)c1ccccc1)c1ccccc1,.,.,.,.,.,1.1
COC(=O)[C@@H]1C[C@H]2CC[C@H](O)C[C@H]2N1CC1CC1,.,.,.,.,.,1.1
O=C(c1cc2c(s1)-c1ccccc1OC2)N1CCC2(CC1)OCCO2,54*,0.9,2,-2,61*,1.3
CC1(C)CN=C(Nc2nc3ccccc3s2)S1,54*,1.1,-5,-20,70*,1.1
COC(=O)[C@@]1(Cc2ccccc2)[C@H]2c3cc(C(=O)N(C)C)n(C)c3C[C@H]2CN1C(=O)c1ccccc1,.,.,.,.,.,1.1

# Bioassay records as filed in PubChem BioAssay.
